Data reported in ChEMBL document CHEMBL2417372, “Design, synthesis, and mechanism of action of 2-(3-hydroxy-5-methoxyphenyl)-6-pyrrolidinylquinolin-4-one as a potent anticancer lead” (Bioorg Med Chem Lett, 2013).
One block for each compound: values may come before it. Active and inactive are the calls of the source. The rule behind the calls is not given here.

Key:
[1] = Cytotoxicity against human Hep3B cells after 48 hrs; type: functional, cell-based, Hep 3B2
In short: (§1)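 MTT viability assay on log-phase cells at 37 °C, exposed to compound or DMSO vehicle for 48 h. MTT (1 mg/mL in PBS) was then added for 2 h, and absorbance was read at 570 nm with 630 nm correction. IC50 is the concentration giving 50% proliferation inhibition. Cells were cultured in 5% CO2: HL-60 in RPMI-1640 with 10% FBS; Hep3B in DMEM/F12 with 10% FBS; Detroit 551 in DMEM with 10% FBS.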

Detroit 551 = assay: Cytotoxicity against human Detroit 551 cells after 48 hrs; type: cell-based; conditions: Detroit 551, 48 h; in short: as §1
HL-60 = assay: Cytotoxicity against human HL60 cells after 48 hrs; type: functional, cell-based; conditions: HL-60, 48 h; in short: as §1
NCI-H460 = assay: Cytotoxicity against human NCI-H460 cells after 48 hrs; type: functional, cell-based; conditions: NCI-H460, 48 h
Tubulin (Sus scrofa) = Tubulin (Sus scrofa) (UniProt P02554+P02550); conditions: 1 uM
Tubulin (Homo sapiens) [2] = target: T1, Tubulin (Homo sapiens) (UniProt P68371+Q9H4B7+P0DPH7+P68366+Q13509+Q71U36+P04350+Q3ZCM7+P07437+P68363+Q9BQE3+Q6PEY2+Q13885+Q9BVA1+Q9BUF5); assay: Inhibition of tubulin polymerization in human NCI-H522 cells assessed as alpha-tubulin accumulation in cytoskeletal fraction at 100 nM after 24 hrs by Western blot analysis; type: cell-based
In short: (§2)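 NCI-H522 cells were exposed for 24 h to compound (10, 30 or 100 nM) or DMSO vehicle. They were then lysed 5 min at 37 °C in hypotonic buffer (1 mM MgCl2, 2 mM EGTA, 0.5% NP-40, protease inhibitors, 20 mM Tris-HCl pH 6.8) and centrifuged at 15,000 × g for 10 min at 25 °C. α- and β-tubulin were assessed in the cytoskeletal fraction.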

Tubulin (Homo sapiens) [3] = target: T1, Tubulin (Homo sapiens); assay: Inhibition of tubulin polymerization in human NCI-H522 cells assessed as beta-tubulin accumulation in cytoskeletal fraction at 100 nM after 24 hrs by Western blot analysis; type: cell-based; in short: as §2

Chain of Tubulin (Sus scrofa) (P02550 whole entry, looked up): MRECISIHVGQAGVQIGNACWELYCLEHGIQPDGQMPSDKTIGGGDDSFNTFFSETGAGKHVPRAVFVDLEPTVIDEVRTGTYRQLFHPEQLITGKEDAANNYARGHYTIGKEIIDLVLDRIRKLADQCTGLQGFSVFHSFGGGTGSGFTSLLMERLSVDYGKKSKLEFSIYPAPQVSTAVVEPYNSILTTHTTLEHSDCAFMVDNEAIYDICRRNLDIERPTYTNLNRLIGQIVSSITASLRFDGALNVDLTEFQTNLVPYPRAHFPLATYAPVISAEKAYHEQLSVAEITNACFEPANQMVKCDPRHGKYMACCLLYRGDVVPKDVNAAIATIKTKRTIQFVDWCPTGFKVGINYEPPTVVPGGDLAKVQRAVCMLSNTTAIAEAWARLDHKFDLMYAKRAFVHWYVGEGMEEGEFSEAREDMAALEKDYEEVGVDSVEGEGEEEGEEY
Chain of Tubulin (Sus scrofa) (P02554 whole entry, looked up): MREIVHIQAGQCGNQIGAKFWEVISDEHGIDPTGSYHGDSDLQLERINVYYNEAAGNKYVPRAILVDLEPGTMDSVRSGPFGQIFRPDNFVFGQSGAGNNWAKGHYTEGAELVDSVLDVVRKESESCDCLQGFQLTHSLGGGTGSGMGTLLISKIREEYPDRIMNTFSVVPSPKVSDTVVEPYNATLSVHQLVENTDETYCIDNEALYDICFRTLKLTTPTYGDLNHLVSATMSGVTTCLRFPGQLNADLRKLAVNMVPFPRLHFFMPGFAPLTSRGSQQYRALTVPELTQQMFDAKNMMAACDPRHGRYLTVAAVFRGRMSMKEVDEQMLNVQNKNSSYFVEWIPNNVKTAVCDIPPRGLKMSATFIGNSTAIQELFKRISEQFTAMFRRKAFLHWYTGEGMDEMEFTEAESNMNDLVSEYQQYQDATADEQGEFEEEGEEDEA

Structure (SMILES): COc1cc(O)cc(-c2cc(=O)c3cc(N(C)C)ccc3[nH]2)c1
- IC50 [1]: 6.15 µM
- IC50 (Detroit 551): > 50 µM
- IC50 (HL-60): 0.22 µM
- IC50 (NCI-H460): > 50 µM

Structure (SMILES): O=c1cc(-c2cc(O)cc(O)c2)[nH]c2cc3c(cc12)OCO3
- IC50 [1]: > 25 µM
- IC50 (HL-60): 8.71 µM
- IC50 (NCI-H460): > 25 µM

- inhibition (Tubulin (Sus scrofa)): Active
- inhibition (Tubulin (Homo sapiens) [2]): Active
- inhibition (Tubulin (Homo sapiens) [3]): Active
Structure (SMILES): CC[C@]1(O)C[C@@H]2CN(CCc3c([nH]c4ccccc34)[C@@](C(=O)OC)(c3cc4c(cc3OC)N(C)[C@H]3[C@@](O)(C(=O)OC)[C@H](OC(C)=O)[C@]5(CC)C=CCN6CC[C@]43[C@@H]65)C2)C1

Structure (SMILES): Oc1cccc(-c2cc(O)c3cc4c(cc3n2)OCO4)c1
- IC50 [1]: 1.05 µM
- IC50 (Detroit 551): 21.8 µM
- IC50 (HL-60): 0.25 µM
- IC50 (NCI-H460): 17 µM

Structure (SMILES): O=c1cc(-c2cc(O)cc(O)c2)[nH]c2ccc(N3CCCC3)cc12
- IC50 [1]: 1.58 µM
- IC50 (Detroit 551): > 25 µM
- IC50 (HL-60): 0.34 µM
- IC50 (NCI-H460): 13.9 µM

Structure (SMILES): O=c1cc(-c2ccc(O)cc2)[nH]c2cc3c(cc12)OCO3
- IC50 [1]: 22.3 µM
- IC50 (Detroit 551): 41 µM
- IC50 (HL-60): 3.26 µM
- IC50 (NCI-H460): > 100 µM

Structure (SMILES): COc1cc(O)cc(-c2cc(=O)c3cc4c(cc3[nH]2)OCO4)c1
- IC50 [1]: > 50 µM
- IC50 (Detroit 551): > 50 µM
- IC50 (HL-60): 0.5 µM
- IC50 (NCI-H460): > 50 µM

Structure (SMILES): CCOc1cc(O)cc(-c2cc(=O)c3cc(N4CCCC4)ccc3[nH]2)c1
- IC50 [1]: 0.07 µM
- IC50 (Detroit 551): 13.2 µM
- IC50 (HL-60): 0.02 µM
- IC50 (NCI-H460): 0.59 µM

Structure (SMILES): COc1cccc(-c2cc(O)c3cc4c(cc3n2)OCO4)c1
- IC50 [1]: 0.08 µM
- IC50 (Detroit 551): 4.77 µM
- IC50 (HL-60): 0.08 µM
- IC50 (NCI-H460): 0.2 µM

Structure (SMILES): CCOc1cc(O)cc(-c2cc(=O)c3cc4c(cc3[nH]2)OCO4)c1
- IC50 [1]: 25 µM
- IC50 (HL-60): 0.5 µM
- IC50 (NCI-H460): > 25 µM

Structure (SMILES): O=c1cc(-c2ccccc2O)[nH]c2cc3c(cc12)OCO3
- IC50 [1]: 8.04 µM
- IC50 (Detroit 551): 48.9 µM
- IC50 (HL-60): 7.62 µM
- IC50 (NCI-H460): 19.1 µM

Structure (SMILES): COc1cc(O)cc(-c2cc(=O)c3cc(N4CCOCC4)ccc3[nH]2)c1
- IC50 [1]: 6.03 µM
- IC50 (Detroit 551): > 100 µM
- IC50 (HL-60): 3.9 µM
- IC50 (NCI-H460): > 100 µM

- inhibition (Tubulin (Sus scrofa)): Active
- inhibition (Tubulin (Homo sapiens) [2]): Active
- inhibition (Tubulin (Homo sapiens) [3]): Active
Structure (SMILES): CC[C@]1(O)C[C@H]2CN(CCc3c([nH]c4ccccc34)[C@@](C(=O)OC)(c3cc4c(cc3OC)N(C=O)[C@H]3[C@@](O)(C(=O)OC)[C@H](OC(C)=O)[C@]5(CC)C=CCN6CC[C@]43[C@@H]65)C2)C1
